Assay results reported in the EternaBench riboswitch data.

Test system: MS2 coat protein
Experiment: apparent Kd, MS2 coat protein; higher = weaker binding; RNA-MaP array; FMN 200 µM where present
Summary of the method: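 Green signal was scaled to red-channel RNA signal and control-cluster median Fmax, and the apparent Kd was taken as the median of filtered per-cluster binding-curve fits. The binding series used SNAP-549-labelled MS2 coat protein from 0.7 or 1.5 nM, doubling to 3 µM, on designs transcribed by stalled E. coli RNA polymerase on Illumina sequencing-chip clusters. Each series ran without and then with constant ligand in 100 mM Tris-HCl pH 7.5, 80 mM KCl, 4 mM MgCl2, BSA, DTT, yeast tRNA and Tween-20.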

[1] = designed as: OFF switch for flavin mononucleotide, no ligand
[2] = ligand present: flavin mononucleotide, designed as: OFF switch for flavin mononucleotide
[3] = designed as: ON switch for flavin mononucleotide, no ligand
[4] = ligand present: flavin mononucleotide, designed as: ON switch for flavin mononucleotide

Row | Sequence | apparent Kd [1] | apparent Kd [2] | apparent Kd [3] | apparent Kd [4]
1 | AGUCGGCGAGGAUAUACAUGAGGAUCACCCAUGUGUGAUCCUAGACCUGUAGGUCCAUGUAGAAGGCGCUGACA | 19.6 nM | 23.6 nM |  | 
2 | UAGAAGUCAGGAUAUGCUGCUCGUCACUUGCGUGAUGAGUAGCAGAAGGGACAUGAGGAUCACCCAUGUAAAGC | 48.8 nM | 54.3 nM |  | 
3 | GGUACUCAAAGAGUACCAAAACGAACAUGAGGAUCACCCAUGUAGGAUAUGCUACUCAAAGAGUAGCAGAAGGACAUGUGCAGA | 29.6 nM | 149 nM |  | 
4 | GCGUGUAAUGUAGGAUAUGACACAGGAAACUGGUCAGAAGGACAUGAGGAUCACCCAUGUAAAAUGUUCAAGAAUAACACAUGC | 22.9 nM | 37.8 nM |  | 
5 | GGAUAGGACAGAGGAUAUACGUGCUAGAGAUACUAGCAAAAUUUCCUCACAUGAGGAUCACCCAUGUAGAAGGCUGUCUUAUCG | 16 nM | 191 nM |  | 
6 | AAAUUCCUCACAGGAUAUCCUACAUGAGGAUCACCCAUGUACUAACUGAGCAAAUUGCAACAAAAGGAGAAGGGUGAGGUGAAG |  |  | 36.3 nM | 4.25 nM
7 | CCUUUGAAGAUCCUAAAUUUCGACAUGAGGAUCACCCAUGUGCAGGAUAUCGUGCCAGUGAUGUGCGAGAAGGGCAGUCUCUGC | 64.6 nM | 73.9 nM |  | 
8 | AAAAGGGCAGGAUAUACAUGAGGAUCACCCAUGUGAAAAAAAAAAAAAAAAAAAAAGUGUAGAAGGGUCAAAAA | 74 nM | 76 nM |  | 
9 | AUAUGAUAGAUAGGAUAUACUGAGGUUGAAUGGGUAGAAGGAUCGAUAGGGAAGACUACAUGAGGAUCACCCAUGUUGUGUAUU |  |  | 151 nM | 81.6 nM
10 | GAUACGUCAGGAUAUCUGAUGUCUAACUUCGGUUAGACAUCAGAGAAGGGACAUGAGGAUCACCCAUGUAUCAA | 42.6 nM | 56.7 nM |  | 
11 | UUAUUAUAUGUAGGAUAUGCAUAUUGUUGUUAUGCAGAAGGACAUGAGGAUCACCCAUGUGUAUUAUUGUUAUAUAUUAUAUAU | 21.5 nM | 31.2 nM |  | 
12 | UUUAUUAAUUAGAAGGCAUGAUGAAUUACAAUAGACAUGAGGAUCACCCAUGUGUAUUCAUGUCAUGAGGAUAUAGUCAUAUAU |  |  | 10.3 nM | 7.27 nM
13 | GAUCCGUCUGUUAGGAUAUGCUUUGGGCUUCCGCAGUAGAAGGAACAUGAGGAUCACCCAUGUCCGAUGCCGUC | 33.4 nM | 43 nM |  | 
14 | GGGUGGGUACAGAAGGGAGUGAUGGGUUUUUGGUUUGACAUGAGGAUCACCCAUGUUUAUCUGGUUCAGGAUAUGUAGUGGUGG |  |  | 149 nM | 97.3 nM
15 | GGAGGACAUGAGGAUCACCCAUGUGGAUGGGCGCUAGGAUAUGCGAGAGGAGGGAGUGGAGCAGAAGGAGUGGGUU |  |  | 65.6 nM | 57.5 nM
16 | GCCUCACAUGAGGAUCACCCAUGUCAGGAUAUAGGAGAUGGCAGAAAUCCUACCAUCGCUAGAAGGGACUGGCA | 43.4 nM | 76.4 nM |  | 
17 | UACAUCUCGUAAGGAUAUACACGAGAUUCAAGUGUAGAAGGUACUAACAUGAGGAUCACCCAUGUAUACAUGGAUAAUAGAUAU |  |  | 91.6 nM | 59.7 nM
18 | AACGGGUGGGUAGGAUAUGGCCAUGUCUCAUUGCUAGAAGGACCAGCUGCUACAUGAGGAUCACCCAUGUCGUAGUGCACCCAG |  |  | 105 nM | 15.6 nM
19 | ACCAUUUACUAGUUUUCUAUACAUGAGGAUCACCCAUGUUUUUAGGAUAUCAGCGUGAAACACGCUGAGAAGGAAGAACAUUCG | 22.6 nM | 31.2 nM |  | 
20 | CCAUGGUGGGCAGGAUAUCGUCCAGCUUGCAGACGAGAAGGGCUUAAACAUGAGGAUCACCCAUGUGAAAAGCGGGUUGUCCAA | 26.5 nM | 131 nM |  | 
21 | GUGACGAUGUAAGGAUAUGCUGAGGAAUACUCAGCAGAAGGUACAUGAGGAUCACCCAUGUAAAUAAUAAGAAAUAAACGUCAC | 16 nM | 24.9 nM |  | 
22 | AGUAAGAUGCAGAAGGUGUCAGCGAGAGCUGCGACAUGAGGAUCACCCAUGUACCAGUGAGGGUACAAGGAUAUGCAUCUUACA |  |  | 243 nM | 19.3 nM
23 | UUCUUGGCAGGAUAUGCUUUUUUAGACAUGAGGAUCACCCAUGUGAUGAUUAUUGGUUUUGCAGAAGGGCCUUAAU | 53.6 nM | 87.5 nM |  | 
24 | CGCUAAGAGAACUAUUAGAGAAGACAUGAGGAUCACCCAUGUAGAAGGACAACGGAAUAAACGUUGUAGGAUAUACACUUAGCG | 22.6 nM | 17 nM |  | 
25 | UGCUGUGUCAGAGGAUAUACUCUAAUAAUCCAUUGCAAAUAGCGAUGGACAUGAGGAUCACCCAUGUAGAAGGCUGGCACAGCA | 70.2 nM | 152 nM |  | 
26 | GGCUGUCGGUCGGGUCAUCCACAUGAGGAUCACCCAUGUAGGAGAAGGGUCCGCCAGGCUUGUGGAUAGGAUAUCCUAGAAUGA | 5.45 nM | 5.52 nM |  | 
27 | AAAAAACAAGGAUAUACGAAGGAUGGUUAUCUUAAUUUUUGACAUGAGGAUCACCCAUGUAGAAGGUGUUAAAA | 37.9 nM | 76.2 nM |  | 
28 | GCGGGUCCGGAGAAGGGUACCGUGGGUAUGAUACAUGAGGAUCACCCAUGUACAGGAUAUCCGGCAAAGAUGUGGCUAAGAGGG | 257 nM | 34.5 nM |  | 

Row | Sequence | apparent Kd [1] | apparent Kd [2] | apparent Kd [3] | apparent Kd [4]
29 | AAUUCGUUCUAGAAGGUGCAUUUGUUAAACAUGCAAGGAUAUAGACAUGAGGAUCACCCAUGUCUAUGAGACAUCGGCCUCCUG | 6.72 nM | 11.7 nM |  | 
30 | UGUGUUAUCGGAGGAUAUCGAUAUCAAACAUGAGGAUCACCCAUGUUGAGGAUCACCCAUGUCCACGAGAAGGCCGGCGUACUC |  |  | 23.8 nM | 24.1 nM
31 | ACGGCAAUCGCAGGAUAUGGUUACAUGAGGAUCACCCAUGUCUAGGGUCUAAUUAGGUAUAACUACCAGAAGGGCGAAGGCCUA | 53.5 nM | 66 nM |  | 
32 | UUCCUGUCAGGAUAUGACUAGAGGCACGAAAGUGUGUUUAGUUAGAAGGGACAUGAGGAUCACCCAUGUAGUCC | 23.3 nM | 36.2 nM |  | 
33 | UUUUAUGUCAAAGGAUAUAUAAAUAAAUUUAUAACAUGAGGAUCACCCAUGUACUUUAGUAUGAGGUAGAAGGUUGAUAAGAGA |  |  | 35.4 nM | 23.3 nM
34 | AGGAAGUUAGGAUAUGCUGCUCGUCACUUGCGUGAUGAGUAGCAGAAGGAACAUGAGGAUCACCCAUGUAAAAA | 27.7 nM | 22.2 nM |  | 
35 | GAGUCUCUAUUAGAACCGAUACGAACAUGAGGAUCACCCAUGUAGGAUAUGCUAAAAGUUGUGUUGCAGAAGGACAUUUAUCGC | 11.1 nM | 10.9 nM |  | 
36 | CCUCGACAUGAGGAUCACCCAUGUUAGGAUAUGGGAGCGGGAAUUUGAGUAUUCGUACCCAGAAGGAACAGUUA | 42.6 nM | 96 nM |  | 
37 | AAUUAUUCAGGAGGAUAUCCCAGGACAUGAGGAUCACCCAUGUUCGGGUUGCCCUCAUGAACGCCGGAGAAGGCCUGAACGAAU | 13 nM | 17.1 nM |  | 
38 | GUUGCGUUUGUGAGGAUAUGCUGGUCCUUGGUUCGGCAGAAGGCACAUGAGGAUCACCCAUGUGGUGUUGUUCC | 126 nM | 94.7 nM |  | 
39 | AAGAAGUGAGGAUAUGCAGUGGCCUGUAGACGCAAGCACUUGUAGAAGGCACAUGAGGAUCACCCAUGUUUAAA | 35 nM | 32.8 nM |  | 
40 | AUCCUGCGAGGAUAUACAUAGUGACGUCUGUUUGGUCUUAAACAUGAGGAUCACCCAUGUAGAAGGUGCGUCAC | 15.8 nM | 19.5 nM |  | 
41 | GGAGAGGAAACAUGAGGAUCACCCAUGUGAGUGGUCCGAAUAUAGGAUAUCCACACGAGAAGUGUGGAGAAGGAUAACCUCUCC | 73 nM | 90.2 nM |  | 
42 | GCGGUAUUGUAAGGAUAUACUCUGUGAUGAAGAGUAGAAGGUACUUACAUGAGGAUCACCCAUGUUUUUCGUAAAAGUUACCGC |  |  | 16.2 nM | 10.6 nM
43 | CGCAAGUCAGGAUAUUCGACUGGUAAAUCUGUGGAUCAGUAGGAGAAGGGACAUGAGGAUCACCCAUGUUUGUU | 28.6 nM | 31.9 nM |  | 
44 | AAUAACAGAGGAUAUACUGUUUUAUGUGUUUGUUAUUUUAAACAUGAGGAUCACCCAUGUAGAAGGCUGAAUGA | 21.5 nM | 24.5 nM |  | 
45 | UGUCGGAGCAGAGGAUAUUACAUGAGGAUCACCCAUGUAUGAACCAAUAGCUGGAAACAGCAAUCUAAGAAGGCUGCUCCGACA | 4.47 nM | 4.34 nM |  | 
46 | AGAAACUACGAGAAGGACAUAUGAUUAAGACUAAACAUGAGGAUCACCCAUGUAGGAUAUCGUAGUUUCAGGAUCGUGAGAUCA | 7.27 nM | 20.1 nM |  | 
47 | AACAAUCUAUCUGAGGAUAUCAUGAAAAAAACAUGAGGAUCACCCAUGUGCAGGAAAACUGCAUAUGAGAAGGCAGAUAGAUUGA |  |  | 702 nM | 27 nM
48 | GGGAGACAUGAGGAUCACCCAUGUGAAAACGUGGCAGGAUAUGGAUGGAAACCAUACUGUCCAGAAGGGCCUUGUC |  |  | 47.4 nM | 37.8 nM
49 | GUGCGGUCAGGAUAUGCAUGGCGGGACUUGCGUCGUGGCGUGGAGAAGGGACAUGAGGAUCACCCAUGUGGAGC | 51.4 nM | 54.2 nM |  | 
50 | CCGGAAACGGGUAGCUGUACAUGAGGAUCACCCAUGUGAUCAUAGGAUAUGGAUCCUAAUUGGAUCCAGAAGGAUGUCAGCUAC |  |  | 163 nM | 580 nM
51 | AUUAUGCAGCAGGAUAUCGAUCCGCGGUAUGAUCGAGAAGGGCUGACAUGAGGAUCACCCAUGUGCGUCCUAGG | 39.8 nM | 147 nM |  | 
52 | AAAUUUAACGAAGGAUAUGGUUACAUGAGGAUCACCCAUGUGUGCCUUGUGAUGCUGAUUAAGUUCCAGAAGGUCGUAUACAUA | 84.8 nM | 234 nM |  | 
53 | GACUUGCGCACAGGAUAUCCACGGAGCGGACGUGGAGAAGGGUGACAUGAGGAUCACCCAUGUACGUAAGUCUGGAUCACUUCC |  |  | 49.9 nM | 37.9 nM
54 | UAAUAAUUAUGAGGAUAUAUACAACAUGAGGAUCACCCAUGUACCCAUGUAGUAGAAGGCAUAUUUUUAUUUAAUAAUAUAACU |  |  | 60.4 nM | 27.6 nM
55 | GCUCGAUGCGCUGAGCACAUGAGGAUCACCCAUGUAAAAUGUCAGGAUAUUUACGUGCUUUAUGUAGAGAAGGGACUAUCGAGC |  |  | 60.5 nM | 24.1 nM
